According to ChEMBL document CHEMBL1765023, “Acetyl analogs of combretastatin A-4: synthesis and biological studies” (Bioorg Med Chem, 2011):

What was measured:
MDA-MB-231 = test: Growth inhibition of human MDA-MB-231 cells after 48 hrs by sulforhodamine B assay; assay type: functional; conditions: MDA-MB-231, 48 h
Method in brief: (§1)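 NCI 60 human cancer cell line screen run at the National Cancer Institute. Cells had 48 h continuous exposure, and proliferation was read by sulforhodamine B staining. GI50 (50% growth inhibition) was taken from dose–response curves.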

NCI-H522 = test: Growth inhibition of human NCI-H522 cells after 48 hrs by sulforhodamine B assay; assay type: functional; conditions: NCI-H522, 48 h; method in brief: as §1
U-251 = test: Growth inhibition of human U251 cells after 48 hrs by sulforhodamine B assay; assay type: functional; conditions: U-251, 48 h
Method in brief: (§2)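 Tested in the NCI 60 human cancer cell line panel. Cells were exposed continuously for 48 h and proliferation was read by sulforhodamine B staining. GI50 (concentration for 50% growth inhibition), TGI (total growth inhibition) and LC50 were taken from dose–response curves.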

Mus musculus [1] = test: Toxicity in DBA2 mouse assessed as change in granulocyte count at 75 mg/kg, ip QD administered on alternate days for 17 days measured on day 23 relative to control; assay type: organism-based; set-up: dose 75 mg/kg, route intraperitoneal; conditions: in vivo, 408 h
Method in brief: (§3)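 Healthy female DBA2 mice, 5–7 weeks old, five per group, received 75 mg/kg ip on days 1, 5, 9, 13 and 17. Vehicle was PET (PEG400/ethanol/Tween 80, 6:3:1), 5% glucose and DMSO, with final ethanol 15% and DMSO 10%. Controls received 100 µL vehicle. Body weight was measured every other day. At sacrifice on day 23, blood counts (hematocrit, WBC, granulocytes, platelets) and liver, kidney and spleen appearance and weight were assessed.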

SF-268 = test: Growth inhibition of human SF268 cells after 48 hrs by sulforhodamine B assay; assay type: functional; conditions: SF-268, 48 h; method in brief: as §1
K562 = test: Growth inhibition of human K562 cells after 48 hrs by sulforhodamine B assay; assay type: functional; conditions: K562, 48 h; method in brief: as §1
SR = test: Growth inhibition of human SR cells after 48 hrs by sulforhodamine B assay; assay type: functional; method in brief: as §2
[2] = Induction of microtubule depolymerization in […] cells for 18 hrs by indirect immunofluorescence microscopic analysis; assay type: cell-based
Method in brief: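 Uses A-10 cells, a non-transformed line that arrests in interphase under microtubule-targeting agents. Cells were treated for 18 h and interphase microtubules were visualized by indirect immunofluorescence microscopy, with vehicle-treated controls. Depolymerization was screened at concentrations below 30 µM. For EC50, a range of concentrations was tested, and EC50 is the concentration causing 50% loss of cellular microtubules by microscopy.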

UO-31 = test: Growth inhibition of human UO31 cells after 48 hrs by sulforhodamine B assay; assay type: functional; conditions: UO-31, 48 h; method in brief: as §2
SN12C = test: Growth inhibition of human SN12C cells after 48 hrs by sulforhodamine B assay; assay type: functional; method in brief: as §2
SNB-19 = test: Growth inhibition of human SNB19 cells after 48 hrs by sulforhodamine B assay; assay type: functional; conditions: SNB-19, 48 h; method in brief: as §2
Mus musculus [3] = test: Toxicity in DBA2 mouse assessed as change in platelet count at 75 mg/kg, ip QD administered on alternate days for 17 days measured on day 23 relative to control; assay type: organism-based; set-up: dose 75 mg/kg, route intraperitoneal; conditions: in vivo, 408 h; method in brief: as §3
LOX IMVI = test: Growth inhibition of human LOXIMVI cells after 48 hrs by sulforhodamine B assay; assay type: functional; method in brief: as §1
DU-145 = test: Growth inhibition of human DU145 cells after 48 hrs by sulforhodamine B assay; assay type: functional; conditions: DU-145, 48 h; method in brief: as §1
[4] = Growth inhibition of human […] cells after 48 hrs by sulforhodamine B assay; assay type: functional; method in brief: as §1
NCI-H322M = test: Growth inhibition of human NCI-H322M cells after 48 hrs by sulforhodamine B assay; assay type: functional; method in brief: as §1
HCC 2998 = test: Growth inhibition of human HCC2998 cells after 48 hrs by sulforhodamine B assay; assay type: functional; conditions: HCC 2998, 48 h; method in brief: as §1
SK-MEL-5 = test: Growth inhibition of human SK-MEL-5 cells after 48 hrs by sulforhodamine B assay; assay type: functional; conditions: SK-MEL-5, 48 h; method in brief: as §1
HOP-92 = test: Growth inhibition of human HOP92 cells after 48 hrs by sulforhodamine B assay; assay type: functional; conditions: HOP-92, 48 h; method in brief: as §1
L1210 [5] = test: Antitumor activity against mouse L1210 cells xenografted in DBA2 mouse assessed as reduction in tumor volume at 50 mg/kg, ip QD administered on alternate days for 17 days measured on day 23; assay type: functional; conditions: route intraperitoneal
Method in brief: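 Female DBA2 mice, 5–7 weeks old, four per group. L1210 cells, passaged through a mouse, were washed three times in PBS and resuspended at 4.0 × 10^6 cells/mL. 100 µL (200,000 cells) was given sc to the flank on day 0. Vehicle-only controls. Tumor length and width were measured by caliper, and volume was compared on day 23.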

SK-OV-3 = test: Growth inhibition of human SKOV3 cells after 48 hrs by sulforhodamine B assay; assay type: functional; conditions: SK-OV-3, 48 h; method in brief: as §2
SW-620 = test: Growth inhibition of human SW620 cells after 48 hrs by sulforhodamine B assay; assay type: functional; conditions: SW-620, 48 h; method in brief: as §2
HCT-15 = test: Growth inhibition of human HCT15 cells after 48 hrs by sulforhodamine B assay; assay type: functional; conditions: HCT-15, 48 h; method in brief: as §1
Mus musculus [6] = test: Toxicity in DBA2 mouse assessed as change in color, weight and size in kidney at 75 mg/kg, ip QD administered on alternate days for 17 days measured on day 23 relative to control; assay type: organism-based; set-up: dose 75 mg/kg, route intraperitoneal; conditions: in vivo, 408 h; method in brief: as §3
L1210 [7] = test: Cytotoxicity against mouse L1210 cells by MTT assay; assay type: functional, cell-based
NCI-H460 = test: Growth inhibition of human NCI-H460 cells after 48 hrs by sulforhodamine B assay; assay type: functional; conditions: NCI-H460, 48 h; method in brief: as §1
MDA-MB-468 = test: Growth inhibition of human MDA-MB-468 cells after 48 hrs by sulforhodamine B assay; assay type: functional; conditions: MDA-MB-468, 48 h; method in brief: as §1
NCI-H226 = test: Growth inhibition of human NCI-H226 cells after 48 hrs by sulforhodamine B assay; assay type: functional; conditions: NCI-H226, 48 h; method in brief: as §1
EKVX = test: Growth inhibition of human EKVX cells after 48 hrs by sulforhodamine B assay; assay type: functional; method in brief: as §1
PC-3 = test: Growth inhibition of human PC3 cells after 48 hrs by sulforhodamine B assay; assay type: functional; conditions: PC-3, 48 h; method in brief: as §1
Mus musculus [8] = test: Toxicity in DBA2 mouse assessed as change in body weight at 75 mg/kg, ip QD administered on alternate days for 17 days measured on day 23 relative to control; assay type: organism-based; set-up: dose 75 mg/kg, route intraperitoneal; conditions: in vivo, 408 h; method in brief: as §3

## COc1ccc(/C=C(/C(C)=O)c2cc(OC)c(OC)c(OC)c2)cc1O
MDA-MB-231
  GI50: 575 nM
MDA-MB-231; read-out: pTGI
  TGI: > 100000 nM
NCI-H522
  GI50: 135 nM
NCI-H522; read-out: pTGI (converted)
  TGI: 537 nM
U-251
  GI50: 324 nM
U-251; read-out: pTGI
  TGI: > 100000 nM
Mus musculus [1]
  Activity: Non-toxic
SF-268
  GI50: 363 nM
SF-268; read-out: pTGI (converted)
  TGI: 16600 nM
K562
  GI50: 40.7 nM
K562; read-out: pTGI
  TGI: > 100000 nM
SR
  GI50: 26.3 nM
SR; read-out: pTGI
  TGI: > 100000 nM
[2]
  EC50: 1800 nM
UO-31
  GI50: 575 nM
UO-31; read-out: pTGI
  TGI: > 100000 nM
SN12C
  GI50: 776 nM
SN12C; read-out: pTGI
  TGI: > 100000 nM
SNB-19
  GI50: 676 nM
SNB-19; read-out: pTGI
  TGI: > 100000 nM
Mus musculus [3]
  Activity: Non-toxic
LOX IMVI
  GI50: 417 nM
LOX IMVI; read-out: pTGI
  TGI: > 100000 nM
DU-145
  GI50: 257 nM
DU-145; read-out: pTGI (converted)
  TGI: 813 nM
[4]
  GI50: 661 nM
[4]; read-out: pTGI
  TGI: > 100000 nM
NCI-H322M
  GI50: 513 nM
NCI-H322M; read-out: pTGI
  TGI: > 100000 nM
HCC 2998
  GI50: 1320 nM
HCC 2998; read-out: pTGI (converted)
  TGI: 11500 nM
SK-MEL-5
  GI50: 132 nM
SK-MEL-5; read-out: pTGI (converted)
  TGI: 3090 nM
HOP-92
  GI50: 3310 nM
HOP-92; read-out: pTGI
  TGI: > 100000 nM
L1210 [5]
  inhibition in vivo at 50 mg/kg: 35%
SK-OV-3
  GI50: 417 nM
SK-OV-3; read-out: pTGI
  TGI: > 100000 nM
SW-620
  GI50: 91.2 nM
SW-620; read-out: pTGI (converted)
  TGI: 53700 nM
HCT-15
  GI50: 398 nM
HCT-15; read-out: pTGI
  TGI: > 100000 nM
Mus musculus [6]
  Activity: Non-toxic
L1210 [7]
  IC50: 450 nM
NCI-H460
  GI50: 263 nM
NCI-H460; read-out: pTGI (converted)
  TGI: 1320 nM
MDA-MB-468
  GI50: 170 nM
MDA-MB-468; read-out: pTGI (converted)
  TGI: 550 nM
NCI-H226
  GI50: 1000 nM
NCI-H226; read-out: pTGI
  TGI: > 100000 nM
EKVX
  GI50: 5250 nM
EKVX; read-out: pTGI
  TGI: > 100000 nM
PC-3
  GI50: 191 nM
PC-3; read-out: pTGI
  TGI: > 100000 nM
Mus musculus [8]
  Activity: Non-toxic
